Converted amounts (≈) assume the structure as drawn.
How the values were obtained:
Type in all cases: functional
[1] = system: Escherichia coli; test: Antimicrobial activity against Escherichia coli isolate J53 harboring pBb containing beta-lactamase OXA-48 located within transposon Tn1999.2 by Etest method
Summary of the method: (§1)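 β-Lactam MICs read with Etest strips. Strains are E. coli J53 recipient and J53 transconjugants carrying OXA-48-positive plasmids recovered from clinical enterobacterial isolates.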

[2] = system: Escherichia coli; test: Antimicrobial activity against Escherichia coli isolate J53 harboring pEcA containing beta-lactamase OXA-48 located within transposon Tn1999.2 by Etest method; summary of the method: as §1
[3] = system: Klebsiella pneumoniae; test: Antimicrobial activity against Klebsiella pneumoniae isolate KpB expressing OXA-48 and CTX-M-15 by Etest method
[4] = system: Escherichia coli; test: Antimicrobial activity against Escherichia coli isolate A expressing beta-lactamase OXA-48 and TEM-150 by Etest method
[5] = system: Klebsiella pneumoniae; test: Antimicrobial activity against Klebsiella pneumoniae isolate KpL expressing beta-lactamase OXA-48 by Etest method
[6] = system: Escherichia coli; test: Antimicrobial activity against Escherichia coli isolate J53 harboring p3A containing beta-lactamase OXA-48 located within transposon Tn1999 by Etest method; summary of the method: as §1
[7] = system: Escherichia coli; test: Antimicrobial activity against Escherichia coli isolate J53 harboring pCF containing beta-lactamase OXA-48 located within transposon Tn1999 by Etest method; summary of the method: as §1
[8] = system: Escherichia coli; test: Antimicrobial activity against Escherichia coli isolate J53 harboring pL containing beta-lactamase OXA-48 located within transposon Tn1999.2 by Etest method; summary of the method: as §1
[9] = system: Klebsiella pneumoniae; test: Antimicrobial activity against Klebsiella pneumoniae isolate Kp11978 expressing beta-lactamase OXA-48, SHV-2a and TEM-1 by Etest method
[10] = system: Escherichia coli; test: Antimicrobial activity against Escherichia coli isolate TOP10 harboring pPR containing beta-lactamase and TEM-101 by Etest method
Summary of the method: (§2)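 β-Lactam MICs read with Etest strips. Strains are E. coli TOP10 host and TOP10 transformants made with plasmid DNA extract when conjugation failed. Transformants were selected on LB agar with ticarcillin 50 μg/ml.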

[11] = system: Providencia rettgeri; test: Antimicrobial activity against Providencia rettgeri isolate expressing beta-lactamase OXA-48 and TEM-101 by Etest method
[12] = system: Klebsiella pneumoniae; test: Antimicrobial activity against Klebsiella pneumoniae isolate Kp5A expressing beta-lactamase OXA-48 and SHV-5 by Etest method
[13] = system: Klebsiella pneumoniae; test: Antimicrobial activity against Klebsiella pneumoniae isolate Kp7A expressing beta-lactamase OXA-48 by Etest method
Summary of the method: (§3)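 MICs of β-lactams read from Etest strips. The test organisms are carbapenem-resistant, OXA-48-positive clinical Enterobacteriaceae isolates recovered from Turkey, Lebanon, Egypt, France and Belgium.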

[14] = system: Escherichia coli; test: Antimicrobial activity against Escherichia coli isolate J53 by Etest method; summary of the method: as §1
[15] = system: Klebsiella pneumoniae; test: Antimicrobial activity against Klebsiella pneumoniae isolate KpBEL expressing beta-lactamase OXA-48 by Etest method; summary of the method: as §3
[16] = system: Citrobacter freundii; test: Antimicrobial activity against Citrobacter freundii isolate expressing beta-lactamase OXA-48 by Etest method
[17] = system: Enterobacter cloacae; test: Antimicrobial activity against Enterobacter cloacae isolate 1 expressing beta-lactamase OXA-48 and SHV-5 by Etest method
[18] = system: Enterobacter cloacae; test: Antimicrobial activity against Enterobacter cloacae isolate 2 expressing beta-lactamase OXA-48 and SHV-5 by Etest method
[19] = system: Escherichia coli; test: Antimicrobial activity against Escherichia coli isolate J53 harboring p6A containing beta-lactamase OXA-48 located within transposon Tn1999 by Etest method; summary of the method: as §1
[20] = system: Klebsiella pneumoniae; test: Antimicrobial activity against Klebsiella pneumoniae isolate KpBIC expressing beta-lactamase OXA-48 by Etest method; summary of the method: as §3
[21] = system: Escherichia coli; test: Antimicrobial activity against Escherichia coli isolate J53 harboring pEnc1 containing beta-lactamase OXA-48 located within transposon Tn1999 by Etest method; summary of the method: as §1
[22] = system: Escherichia coli; test: Antimicrobial activity against Escherichia coli isolate TOP10 by Etest method; summary of the method: as §2
[23] = system: Escherichia coli; test: Antimicrobial activity against Escherichia coli isolate J53 harboring pBEL containing beta-lactamase OXA-48 located within transposon Tn1999.2 by Etest method; summary of the method: as §1
[24] = system: Klebsiella pneumoniae; test: Antimicrobial activity against Klebsiella pneumoniae isolate KpI-1 expressing beta-lactamase OXA-48 and CTX-M-15 by Etest method
[25] = system: Klebsiella pneumoniae; test: Antimicrobial activity against Klebsiella pneumoniae isolate Kp3A expressing beta-lactamase OXA-48 by Etest method; summary of the method: as §3
[26] = system: Escherichia coli; test: Antimicrobial activity against Escherichia coli isolate TOP10 harboring pBIC containing beta-lactamase OXA-48 located within transposon Tn1999.2 by Etest method; summary of the method: as §2
[27] = system: Klebsiella pneumoniae; test: Antimicrobial activity against Klebsiella pneumoniae isolate KpI-2 expressing beta-lactamase OXA-48 and CTX-M-15 by Etest method
[28] = system: Klebsiella pneumoniae; test: Antimicrobial activity against Klebsiella pneumoniae isolate KpE expressing beta-lactamase OXA-48 and CTX-M-15 by Etest method
[29] = system: Escherichia coli; test: Antimicrobial activity against Escherichia coli isolate J53 harboring pEnc2 containing beta-lactamase OXA-48 located within transposon Tn1999 by Etest method; summary of the method: as §1
[30] = system: Klebsiella pneumoniae; test: Antimicrobial activity against Klebsiella pneumoniae isolate Kp6A expressing beta-lactamase OXA-48 and TEM-150 by Etest method
[31] = system: Escherichia coli; test: Antimicrobial activity against Escherichia coli isolate J53 harboring p7A containing beta-lactamase OXA-48 located within transposon Tn1999 by Etest method; summary of the method: as §1
[32] = system: Escherichia coli; test: Antimicrobial activity against Escherichia coli isolate J53 harboring pE containing beta-lactamase OXA-48 located within transposon Tn1999.2 by Etest method; summary of the method: as §1
[33] = system: Escherichia coli; test: Antimicrobial activity against Escherichia coli isolate J53 harboring p4A containing beta-lactamase OXA-48 located within transposon Tn1999 by Etest method; summary of the method: as §1
[34] = system: Escherichia coli; test: Antimicrobial activity against Escherichia coli isolate J53 harboring p5A containing beta-lactamase OXA-48 located within transposon Tn1999 by Etest method; summary of the method: as §1
[35] = system: Escherichia coli; test: Antimicrobial activity against Escherichia coli isolate J53 harboring pI-1 containing beta-lactamase OXA-48 located within transposon Tn1999.2 by Etest method; summary of the method: as §1
[36] = system: Klebsiella pneumoniae; test: Antimicrobial activity against Klebsiella pneumoniae isolate Kp4A expressing beta-lactamase OXA-48 and CTX-M-15 by Etest method
[37] = system: Escherichia coli; test: Antimicrobial activity against Escherichia coli isolate J53 harboring pA-1 containing beta-lactamase OXA-48 located within transposon Tn1999 by Etest method; summary of the method: as §1
[38] = system: Escherichia coli; test: Antimicrobial activity against Escherichia coli isolate J53 harboring pI-2 containing beta-lactamase OXA-48 located within transposon Tn1999.2 by Etest method; summary of the method: as §1

| Structure (SMILES) | MIC [1] [µg/mL] | MIC [2] [µg/mL] | MIC [3] [µg/mL] | MIC [4] [µg/mL] | MIC [5] [µg/mL] | MIC [6] [µg/mL] | MIC [7] [µg/mL] | MIC [8] [µg/mL] | MIC [9] [µg/mL] | MIC [10] [µg/mL] | MIC [11] [µg/mL] | MIC [12] [µg/mL] | MIC [13] [µg/mL] | MIC [14] [µg/mL] | MIC [15] [µg/mL] | MIC [16] [µg/mL] | MIC [17] [µg/mL] | MIC [18] [µg/mL] | MIC [19] [µg/mL] | MIC [20] [µg/mL] | also measured |
| --- | --- | --- | --- | --- | --- | --- | --- | --- | --- | --- | --- | --- | --- | --- | --- | --- | --- | --- | --- | --- | --- |
| CO/N=C(\C(=O)N[C@@H]1C(=O)N2C(C(=O)O)=C(COC(C)=O)CS[C@H]12)c1csc(N)n1 [CEFOTAXIME] | 0.5 (≈ 1.1 µM) | 0.12 (≈ 0.263 µM) | > 512 | 64 (≈ 141 µM) | 1.5 (≈ 3.29 µM) | 0.5 (≈ 1.1 µM) | 0.12 (≈ 0.263 µM) | 0.25 (≈ 0.549 µM) | 64 (≈ 141 µM) | 32 (≈ 70.3 µM) | 64 (≈ 141 µM) | 64 (≈ 141 µM) | 0.5 (≈ 1.1 µM) | 0.06 (≈ 0.132 µM) | 0.12 (≈ 0.263 µM) | 64 (≈ 141 µM) | > 512 | 512 (≈ 1120 µM) | 0.12 (≈ 0.263 µM) | 0.5 (≈ 1.1 µM) | MIC [21]: 0.25 µg/mL (≈ 0.549 µM); MIC [22]: 0.06 µg/mL (≈ 0.132 µM); MIC [23]: 0.12 µg/mL (≈ 0.263 µM); MIC [24]: 64 µg/mL (≈ 141 µM); MIC [25]: 1 µg/mL (≈ 2.2 µM); MIC [26]: 0.5 µg/mL (≈ 1.1 µM); MIC [27]: 64 µg/mL (≈ 141 µM); MIC [28]: 64 µg/mL (≈ 141 µM); MIC [29]: 0.25 µg/mL (≈ 0.549 µM); MIC [30]: 64 µg/mL (≈ 141 µM); MIC [31]: 0.5 µg/mL (≈ 1.1 µM); MIC [32]: 0.12 µg/mL (≈ 0.263 µM); MIC [33]: 0.12 µg/mL (≈ 0.263 µM); MIC [34]: 0.12 µg/mL (≈ 0.263 µM); MIC [35]: 0.12 µg/mL (≈ 0.263 µM); MIC [36]: 64 µg/mL (≈ 141 µM); MIC [37]: 0.06 µg/mL (≈ 0.132 µM); MIC [38]: 0.12 µg/mL (≈ 0.263 µM) |
| CO[C@@]1(NC(=O)Cc2cccs2)C(=O)N2C(C(=O)O)=C(COC(N)=O)CS[C@@H]21 [CEFOXITIN] | 4 (≈ 9.36 µM) | 2 (≈ 4.68 µM) | 128 (≈ 299 µM) | 128 (≈ 299 µM) | 8 (≈ 18.7 µM) | 2 (≈ 4.68 µM) | 2 (≈ 4.68 µM) | 2 (≈ 4.68 µM) | 128 (≈ 299 µM) | 4 (≈ 9.36 µM) | 128 (≈ 299 µM) | 128 (≈ 299 µM) | 128 (≈ 299 µM) | 2 (≈ 4.68 µM) | 2 (≈ 4.68 µM) | 128 (≈ 299 µM) | > 512 | 512 (≈ 1200 µM) | 2 (≈ 4.68 µM) | 128 (≈ 299 µM) | MIC [21]: 2 µg/mL (≈ 4.68 µM); MIC [22]: 4 µg/mL (≈ 9.36 µM); MIC [23]: 2 µg/mL (≈ 4.68 µM); MIC [24]: 128 µg/mL (≈ 299 µM); MIC [25]: 2 µg/mL (≈ 4.68 µM); MIC [26]: 2 µg/mL (≈ 4.68 µM); MIC [27]: 128 µg/mL (≈ 299 µM); MIC [28]: 128 µg/mL (≈ 299 µM); MIC [29]: 2 µg/mL (≈ 4.68 µM); MIC [30]: 128 µg/mL (≈ 299 µM); MIC [31]: 2 µg/mL (≈ 4.68 µM); MIC [32]: 2 µg/mL (≈ 4.68 µM); MIC [33]: 2 µg/mL (≈ 4.68 µM); MIC [34]: 2 µg/mL (≈ 4.68 µM); MIC [35]: 2 µg/mL (≈ 4.68 µM); MIC [36]: 128 µg/mL (≈ 299 µM); MIC [37]: 2 µg/mL (≈ 4.68 µM); MIC [38]: 2 µg/mL (≈ 4.68 µM) |

Source: ChEMBL document CHEMBL1255404, “Spread of OXA-48-encoding plasmid in Turkey and beyond” (2010)
